{"data": "Published values from different studies", "FLT3 R834Q": "Receptor-type tyrosine-protein kinase FLT3 (FLT3, Homo sapiens, UniProt P36888, R834Q)", "FLT3 ITD": "Receptor-type tyrosine-protein kinase FLT3 (FLT3, Homo sapiens, UniProt P36888, ITD)", "FLT3 autoinhibited": "Receptor-type tyrosine-protein kinase FLT3, autoinhibited (FLT3, Homo sapiens, UniProt P36888)", "FLT3 N841I": "Receptor-type tyrosine-protein kinase FLT3 (FLT3, Homo sapiens, UniProt P36888, N841I)", "FLT3 F691L/ITD": "Receptor-type tyrosine-protein kinase FLT3 (FLT3, Homo sapiens, UniProt P36888, F691L/ITD)", "FLT3 D835H": "Receptor-type tyrosine-protein kinase FLT3 (FLT3, Homo sapiens, UniProt P36888, D835H)", "FLT3": "Receptor-type tyrosine-protein kinase FLT3 (FLT3, Homo sapiens, UniProt P36888)", "FLT3 D835V": "Receptor-type tyrosine-protein kinase FLT3 (FLT3, Homo sapiens, UniProt P36888, D835V)", "note": "Protocols differ between the studies behind these lines."}
{"SMILES": "F[C@@H]1CCN(c2nccc(-c3cnn4ncccc34)n2)C1", "target": "Receptor-type tyrosine-protein kinase FLT3 (FLT3, Homo sapiens, UniProt P36888, D835Y)", "effect on": "binding", "concentration": "1 µM", "remaining binding": "61%"}
{"SMILES": "C=CC(=O)N1CCC(C(=O)NCC(=O)N2CCN(c3nc(-c4cnc(N)nc4C(F)F)nc(N4CCOCC4)n3)CC2)CC1", "target": "FLT3 R834Q", "effect on": "binding", "method": "competition with immobilised ligand", "concentration": "1 µM", "remaining binding": "84%"}
{"SMILES": "CNCc1ccccc1-c1csc([C@@H](C)Nc2nc(C)nc3cc(OC)c(OC)cc23)c1", "target": "FLT3 ITD", "effect on": "cell-free assay", "method": "competition with immobilised ligand", "concentration": "1 µM", "remaining binding": "89%"}
{"SMILES": "O=C(NCC1CCOCC1)c1n[nH]cc1NC(=O)c1c(F)cccc1F", "target": "FLT3 autoinhibited", "effect on": "binding", "method": "competition with immobilised ligand", "concentration": "1 µM", "remaining binding": "78%"}
{"SMILES": "O=c1nc(-c2ccccn2)sc2ccccc12", "target": "FLT3 R834Q", "effect on": "binding", "method": "competition with immobilised ligand", "concentration": "1 µM", "remaining binding": "100%"}
{"SMILES": "O=C(c1ccc(Nc2nccc(-c3cc4ccccc4s3)n2)cc1)N1CCC(N2CCCC2)CC1", "target": "FLT3 N841I", "effect on": "binding", "method": "competition with immobilised ligand", "concentration": "1 µM", "remaining binding": "3.6%"}
{"SMILES": "C[C@H](c1ccnc(Nc2nc3ccc(-c4cc(N(C)C)ncn4)cc3[nH]2)c1)N1CCN(C(=O)CC(F)(F)F)CC1", "target": "FLT3 F691L/ITD", "effect on": "cell-free assay", "method": "competition with immobilised ligand", "concentration": "0.1 µM", "remaining binding": "42%"}
{"SMILES": "O=C(NCCCN1CCOCC1)c1ccc(Nc2nccc(-c3cc4ccccc4s3)n2)cc1", "target": "FLT3 F691L/ITD", "effect on": "binding", "method": "competition with immobilised ligand", "concentration": "1 µM", "remaining binding": "37%"}
{"SMILES": "c1ccc(N2CCN(Cc3nc4ccccc4[nH]3)CC2)nc1", "target": "FLT3 ITD", "effect on": "binding", "method": "competition with immobilised ligand", "concentration": "1 µM", "remaining binding": "100%"}
{"SMILES": "O=C(NCCCN1CCOCC1)c1ccc(Nc2ncc(Cl)c(-c3ccc(Cl)s3)n2)cc1", "target": "Receptor-type tyrosine-protein kinase FLT3 (FLT3, Homo sapiens, UniProt P36888, D835V/ITD)", "effect on": "binding", "method": "competition with immobilised ligand", "concentration": "1 µM", "remaining binding": "1.8%"}
{"SMILES": "O=C(Nc1c[nH]nc1C(=O)NC1CCNCC1)c1cc(F)cc(F)c1", "target": "FLT3 D835H", "effect on": "binding", "method": "competition with immobilised ligand", "concentration": "1 µM", "remaining binding": "100%"}
{"SMILES": "CNC(=O)[C@@H]1CC[C@@H](n2c(-c3ccc4cnccc4c3)nc3ccc(C(=O)NCc4cccc(C(N)=O)c4)cc32)C1", "target": "FLT3 autoinhibited", "effect on": "binding", "method": "competition with immobilised ligand", "concentration": "1 µM", "remaining binding": "91%"}
{"SMILES": "Cn1nc(C(=O)NCc2ccc(C(=O)O)cc2)cc1-c1ccc2[nH]ccc2c1", "target": "FLT3 N841I", "effect on": "cell-free assay", "method": "competition with immobilised ligand", "concentration": "0.1 µM", "remaining binding": "100%"}
{"SMILES": "C[C@H]1CCN(c2nccc(-c3cnn4ncccc34)n2)C1", "target": "FLT3 autoinhibited", "effect on": "binding", "concentration": "1 µM", "remaining binding": "72%"}
{"SMILES": "c1cncc(-c2cccc(Nc3nccc(NC4CCCCC4)n3)c2)c1", "target": "FLT3", "effect on": "binding", "method": "competition with immobilised ligand", "concentration": "10 µM", "remaining binding": "0.35%"}
{"SMILES": "CN(CCCC(F)(F)F)c1nccc(-c2cnn3ncccc23)n1", "target": "FLT3 autoinhibited", "effect on": "binding", "concentration": "1 µM", "remaining binding": "100%"}
{"SMILES": "COc1ncc2cc3ccccc3nc2c1C#N", "target": "Receptor-type tyrosine-protein kinase FLT3 (FLT3, Homo sapiens, UniProt P36888, K663Q)", "effect on": "cell-free assay", "method": "competition with immobilised ligand", "concentration": "5 µM", "remaining binding": "97%"}
{"SMILES": "Nc1ncc2c(n1)-c1c([nH]c3ccc(C#CC4CC4)cc13)CCCC2", "target": "FLT3 D835H", "effect on": "binding", "method": "competition with immobilised ligand", "concentration": "1 µM", "remaining binding": "88%"}
{"SMILES": "Cc1cnn2ncc(-c3ccnc(N(C)C)n3)c2c1", "target": "FLT3", "effect on": "binding", "concentration": "1 µM", "remaining binding": "98%"}
{"SMILES": "COc1cnc(Nc2cccc(S(N)(=O)=O)c2)nc1N1CCN(c2ccccc2)C(=O)C1", "target": "FLT3 R834Q", "effect on": "binding", "method": "competition with immobilised ligand", "concentration": "1 µM", "remaining binding": "77%"}
{"SMILES": "O=C(c1ccc(Nc2ncc(Cl)c(-c3cc4ccccc4s3)n2)cc1)N1CCC(N2CCCC2)CC1", "target": "FLT3 N841I", "effect on": "binding", "method": "competition with immobilised ligand", "concentration": "1 µM", "remaining binding": "0%"}
{"SMILES": "C[C@@H](c1ccc(-n2cnc3c(N)ncnc32)cc1)N1CCc2nn(C)c(Cc3ccccc3)c2C1=O", "target": "FLT3 D835V", "effect on": "binding", "method": "competition with immobilised ligand", "concentration": "0.1 µM", "remaining binding": "87%"}
{"SMILES": "CCS(=O)(=O)c1cc2cc(C[C@](O)(CC(C)(C)c3ccc(F)cc3C(N)=O)C(F)(F)F)[nH]c2cn1", "target": "FLT3 N841I", "effect on": "cell-free assay", "method": "competition with immobilised ligand", "concentration": "1 µM", "remaining binding": "93%"}
{"SMILES": "N[C@H]1CCN(c2nccc(-c3cnn4ncccc34)n2)C1", "target": "FLT3 D835H", "effect on": "binding", "concentration": "1 µM", "remaining binding": "92%"}
{"SMILES": "COc1cnc(Nc2cccc(S(N)(=O)=O)c2)nc1N1CCN(c2ccccc2)CC1", "target": "FLT3 D835H", "effect on": "binding", "method": "competition with immobilised ligand", "concentration": "1 µM", "remaining binding": "94%"}
{"SMILES": "c1cnn2ncc(-c3ccnc(N4CCC45COC5)n3)c2c1", "target": "FLT3", "effect on": "binding", "concentration": "1 µM", "remaining binding": "85%"}
{"SMILES": "CCc1ccccc1C(=O)Nc1n[nH]c2c(C)c(F)c(C3C(C#N)=C(C)N(C)C(C)=C3C#N)cc12", "target": "FLT3 autoinhibited", "effect on": "cell-free assay", "method": "competition with immobilised ligand", "concentration": "1 µM", "remaining binding": "88%"}
{"SMILES": "O=C(c1ccc(Nc2ncc(Cl)c(-c3ccc(Cl)s3)n2)cc1)N1CCC(N2CCCC2)CC1", "target": "FLT3 R834Q", "effect on": "binding", "method": "competition with immobilised ligand", "concentration": "1 µM", "remaining binding": "5.3%"}
{"SMILES": "CN(C)c1ncc(F)c(-c2cnn3ncccc23)n1", "target": "FLT3 N841I", "effect on": "binding", "concentration": "1 µM", "remaining binding": "75%"}
{"SMILES": "CO[C@H]1CC[C@H](CNc2ccc(S(=O)(=O)NC(=O)c3ccc(N4CCN(CC5=C(c6ccc(Cl)cc6)CC(C)(C)CC5)CC4)cc3Oc3cnc4[nH]ccc4c3)cc2[N+](=O)[O-])CC1", "target": "FLT3 D835V", "effect on": "cell-free assay", "method": "competition with immobilised ligand", "concentration": "1 µM", "remaining binding": "100%"}
